The values below come from publication PMC11701428 (RSC Advances, 2025).

Molecules are shown by their SMILES.

Assay [1] concerns HepG2 cells. As to the kind of experiment: MTT cytotoxicity assay against HepG2 cells. The class given is cell-based. The following applies: read-out: IC50 ± SD HepG2, mean ± SD of three independent trials. In short, it runs like this: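 HepG2 cells (NCI Cairo) grown in RPMI-1640 with L-glutamine, 10% FBS and 1% penicillin–streptomycin at 37 °C, 5% CO2. Plated in triplicate at 5 × 10^4 cells; next day treated at 0.01, 0.1, 1, 10 and 100 μM. Viability measured by MTT relative to control, IC50 computed. Mean ± SD of three independent trials.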
On the technique in general: Tetrazolium dyes change colour on reduction, which living cells bring about.

A further assay deals with PARP-1 (Homo sapiens, UniProt P09874). Description: PARP-1 enzyme inhibition. The settings on record: for percentage of inhibition of PARP-1: concentration not given. It is filed as biochemical.
Chain of PARP-1 (P09874 whole entry): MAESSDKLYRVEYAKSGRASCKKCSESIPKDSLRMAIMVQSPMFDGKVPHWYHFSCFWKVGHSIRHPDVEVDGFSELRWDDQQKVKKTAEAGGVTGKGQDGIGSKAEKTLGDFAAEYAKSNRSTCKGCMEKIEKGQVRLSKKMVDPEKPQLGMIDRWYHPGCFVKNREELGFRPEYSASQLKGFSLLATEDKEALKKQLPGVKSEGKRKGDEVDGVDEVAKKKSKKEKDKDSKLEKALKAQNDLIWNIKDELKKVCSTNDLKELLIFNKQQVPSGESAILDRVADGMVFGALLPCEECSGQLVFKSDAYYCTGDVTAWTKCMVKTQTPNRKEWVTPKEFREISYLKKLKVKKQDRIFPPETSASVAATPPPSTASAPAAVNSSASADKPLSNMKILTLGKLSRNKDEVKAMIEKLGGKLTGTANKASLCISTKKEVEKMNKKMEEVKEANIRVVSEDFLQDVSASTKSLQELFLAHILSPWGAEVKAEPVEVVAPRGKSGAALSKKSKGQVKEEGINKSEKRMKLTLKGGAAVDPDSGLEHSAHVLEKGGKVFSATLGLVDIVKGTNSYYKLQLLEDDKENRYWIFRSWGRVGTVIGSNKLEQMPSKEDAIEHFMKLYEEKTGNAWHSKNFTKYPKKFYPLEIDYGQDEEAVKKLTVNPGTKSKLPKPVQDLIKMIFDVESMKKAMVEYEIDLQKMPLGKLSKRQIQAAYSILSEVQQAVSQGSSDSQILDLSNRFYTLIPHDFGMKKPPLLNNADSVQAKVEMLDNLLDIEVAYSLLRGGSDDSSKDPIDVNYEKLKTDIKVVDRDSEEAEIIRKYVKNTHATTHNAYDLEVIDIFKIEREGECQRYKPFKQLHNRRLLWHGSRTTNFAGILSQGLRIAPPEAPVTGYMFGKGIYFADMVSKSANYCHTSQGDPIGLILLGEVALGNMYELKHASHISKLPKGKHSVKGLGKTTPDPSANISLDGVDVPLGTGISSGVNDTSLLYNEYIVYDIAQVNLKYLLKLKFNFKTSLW
For another assay, the target named is EGFR (Homo sapiens, UniProt P00533). As to the kind of experiment: EGFR-TK enzyme inhibition. It is filed as biochemical. The settings on record: for percentage of inhibition of EGFR: concentration not given.
Chain of EGFR (P00533 25-1210): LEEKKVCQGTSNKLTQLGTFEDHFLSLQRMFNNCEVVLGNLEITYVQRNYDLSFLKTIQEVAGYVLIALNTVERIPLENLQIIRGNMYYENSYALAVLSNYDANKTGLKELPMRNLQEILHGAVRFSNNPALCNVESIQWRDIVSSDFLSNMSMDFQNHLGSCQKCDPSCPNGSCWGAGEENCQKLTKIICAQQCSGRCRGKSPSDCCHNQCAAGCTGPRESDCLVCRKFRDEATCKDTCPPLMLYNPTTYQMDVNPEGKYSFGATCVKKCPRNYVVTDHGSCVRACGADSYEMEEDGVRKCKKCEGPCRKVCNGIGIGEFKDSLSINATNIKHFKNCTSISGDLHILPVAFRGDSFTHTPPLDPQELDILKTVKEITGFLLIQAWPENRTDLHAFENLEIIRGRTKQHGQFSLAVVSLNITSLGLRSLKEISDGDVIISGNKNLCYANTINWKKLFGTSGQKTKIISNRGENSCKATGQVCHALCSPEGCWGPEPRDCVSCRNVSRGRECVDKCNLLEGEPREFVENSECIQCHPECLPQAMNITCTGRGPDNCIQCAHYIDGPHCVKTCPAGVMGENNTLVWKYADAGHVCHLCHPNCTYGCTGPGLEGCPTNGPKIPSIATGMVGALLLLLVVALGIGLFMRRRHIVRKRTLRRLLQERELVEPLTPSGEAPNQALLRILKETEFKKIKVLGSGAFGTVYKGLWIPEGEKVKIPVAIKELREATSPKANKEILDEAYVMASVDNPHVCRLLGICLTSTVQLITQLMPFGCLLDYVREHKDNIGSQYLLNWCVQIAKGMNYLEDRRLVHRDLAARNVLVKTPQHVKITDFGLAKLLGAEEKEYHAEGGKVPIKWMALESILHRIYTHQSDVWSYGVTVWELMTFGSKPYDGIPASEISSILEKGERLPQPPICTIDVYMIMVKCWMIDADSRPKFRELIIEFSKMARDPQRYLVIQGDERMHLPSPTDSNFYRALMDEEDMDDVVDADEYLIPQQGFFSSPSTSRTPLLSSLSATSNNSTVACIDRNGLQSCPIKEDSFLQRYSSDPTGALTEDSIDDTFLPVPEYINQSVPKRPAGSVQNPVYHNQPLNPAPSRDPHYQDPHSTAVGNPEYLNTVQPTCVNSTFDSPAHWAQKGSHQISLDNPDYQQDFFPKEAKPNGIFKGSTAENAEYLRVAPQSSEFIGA
Assay [2] has as its system HepG2 cells. As to the kind of experiment: Cell cycle analysis by flow cytometry in HepG2 cells. The class given is cell-based. The settings on record: HepG2, treated at IC50 for 48 h. The procedure, abridged:
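Flow cytometric cell-phase distribution of HepG2 cells. Cells were left untreated or given test compound at its IC50 for 48 h. Data are mean ± SD of three independent runs.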
For orientation: In flow cytometry, cells or beads pass a laser one at a time.

Assay [3] relates to HepG2 cells. As to the kind of experiment: Annexin V/PI staining flow cytometry. It is filed as cell-based. The following applies: HepG2, treated at IC50 for 48 h.
In assay [4] the test system is apoptosis-related genes (P53, Bax, caspases 3, 8, 9, BCL-2) in HepG2 cells. As to the kind of experiment: RT-PCR gene expression of apoptosis-related genes in HepG2 cells. It is filed as cell-based. The following applies: HepG2, IC50, 48 h, normalized to β-actin.

Turning to `Cc1c(C(=O)/C=C/c2cc3ccccc3s2)nnn1-c1c(Cl)cc(Cl)cc1Cl` [1b, (E)-3-(Benzo[b]thiophen-2-yl)-1-(5-methyl-1-(2,4,6-trichlorophenyl)-1H-1,2,3-triazol-4-yl)prop-2-en-1-one], in the assay with HepG2 cells [1], the IC50 (commonly the concentration that gives 50% inhibition) was 8500 ± 400 nM.
For the compound `Cc1c(C(=O)[C@H]2[C@H](c3cc4ccccc4s3)C3CCCN3[C@]23C(=O)Nc2cc(Cl)ccc23)nnn1-c1c(Cl)cc(Cl)cc1Cl` (stereo partly drawn) [4b, (1′S,2′S,3R)-1′-(Benzo[b]thiophen-2-yl)-6-chloro-2′-(5-methyl-1-(2,4,6-trichlorophenyl)-1H-1,2,3-triazole-4-carbonyl)-1′,2′,5′,6′,7′,7a′-hexahydrospiro[indoline-3,3′-pyrrolizin]-2-one], on PARP-1, the IC50 is 3.6 ± 0.3 nM and the “percentage of inhibition of PARP-1” value is listed as 81.2%. For the same compound, at EGFR, half-maximal inhibition (IC50) was put at 85.3 ± 2.9 nM and the “percentage of inhibition of EGFR” value is recorded as 90.1%.
For `Cc1c(C(=O)[C@H]2[C@H](c3cc4ccccc4o3)C3CCCN3[C@]23C(=O)Nc2ccc(F)cc23)nnn1-c1c(Cl)cc(Cl)cc1Cl` (stereo partly drawn) [4g, (1′S,2′S,3R)-1′-(Benzofuran-2-yl)-5-fluoro-2′-(5-methyl-1-(2,4,6-trichlorophenyl)-1H-1,2,3-triazole-4-carbonyl)-1′,2′,5′,6′,7′,7a′-hexahydrospiro[indoline-3,3′-pyrrolizin]-2-one], the IC50 with HepG2 cells [1] is 8900 ± 300 nM.
For the compound `Cc1c(C(=O)[C@H]2[C@H](c3cc4ccccc4s3)C3CCCN3[C@]23C(=O)Nc2ccc(F)cc23)nnn1-c1c(Cl)cc(Cl)cc1Cl` (stereo partly drawn) [4f, (1′S,2′S,3R)-1′-(Benzo[b]thiophen-2-yl)-5-fluoro-2′-(5-methyl-1-(2,4,6-trichlorophenyl)-1H-1,2,3-triazole-4-carbonyl)-1′,2′,5′,6′,7′,7a′-hexahydrospiro[indoline-3,3′-pyrrolizin]-2-one], on PARP-1, the IC50 was found to be 18.4 ± 1 nM and the “percentage of inhibition of PARP-1” value is on record as 86.6%. Also, on EGFR, 116 ± 3.1 nM corresponded to half-maximal inhibition (IC50) and the “percentage of inhibition of EGFR” value was determined as 84.3%.
On to `Cc1c(C(=O)[C@H]2[C@H](c3cc4ccccc4o3)C3CCCN3[C@]23C(=O)Nc2cc(Cl)ccc23)nnn1-c1c(Cl)cc(Cl)cc1Cl` (stereo partly drawn) [4a, (1′S,2′S,3R)-1′-(Benzofuran-2-yl)-6-chloro-2′-(5-methyl-1-(2,4,6-trichlorophenyl)-1H-1,2,3-triazole-4-carbonyl)-1′,2′,5′,6′,7′,7a′-hexahydrospiro[indoline-3,3′-pyrrolizin]-2-one], for which, on PARP-1, the IC50 came out at 2.01 ± 0.1 nM and the “percentage of inhibition of PARP-1” value was 95.2%. Further, in the assay with HepG2 cells [2] (control 30%), the “cell population in S-phase” value is recorded as 33%. The “cell population in G2/M-phase” value in the assay on HepG2 cells [2] (control 34%) is given as 42%. Besides, in the assay on HepG2 cells [3], the “early apoptosis cell population” value worked out at 12.1%, the “induction of apoptosis versus untreated control” value is 6.62 fold and the “late apoptosis cell population” value is 0.95%. In the assay with HepG2 cells [3] (untreated 0.61%), this compound came in with a cells in necrosis of 0.58%. Also, the “cell population in total apoptosis” value in the assay with HepG2 cells [3] (untreated 1.97%) is 13.05%. For the same compound, in assay [4] (2^−ΔΔCT), the “Bax gene expression fold change” value turned out to be 4.6 fold, the “P53 gene expression fold change” value came out at 9.3 fold, the “caspase 3 gene expression fold change” value came to 5.6 fold and the “caspase 8 gene expression fold change” value turned out to be 3.5 fold. The “caspase 9 gene expression fold change” value in assay [4] (2^−ΔΔCT) worked out at 8.6 fold. For the same compound, the “BCL-2 gene expression (fold, decrease)” value in assay [4] (anti-apoptotic gene, decreased) is 0.37 fold. For the same compound, on EGFR, the IC50 was 74.6 ± 1.8 nM and the “percentage of inhibition of EGFR” value is 94.1%.
